In series [1] the target is Amyloid-beta precursor protein (Homo sapiens) (UniProt P05067). The experiment in a line: Inhibition of amyloid beta-40 aggregation (unknown origin) assessed as unordered at 30 uM after 72 hrs by CD spectra analysis (reference value: 84 to 87%). Details: scale not given: the % may be the effect or the level left.
Series [2] shares this target. The experiment in a line: Inhibition of amyloid beta-40 aggregation (unknown origin) assessed as beta-sheet at 30 uM after 72 hrs by CD spectra analysis (reference value: 1 to 3%). Details: scale not given: the % may be the effect or the level left.
Series [3] has the same target. The experiment in a line: Inhibition of amyloid beta-40 aggregation (unknown origin) assessed as unordered at 6 uM after 72 hrs by CD spectra analysis (reference value: 84 to 87%). Details: scale not given: the % may be the effect or the level left.
Series [4] has the same target. In words: Inhibition of amyloid beta-40 aggregation (unknown origin) assessed as fibril width at 300 uM for 7 days at pH 7.4 by transmission electron microscopy (reference value: 12.3 +/- 1.2 nanometer). The essentials: (§1)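 Aβ40 (60 µM in control) was incubated quiescently with the compound at compound:Aβ40 molar ratios of 1:5, 1:1 and 5:1, pH 7.4, 37 °C, for 7 days. Fibril width and length were then measured from transmission electron microscopy images.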

Series [5] has the same target. The experiment in a line: Inhibition of amyloid beta-40 aggregation (unknown origin) assessed as beta-turns at 30 uM after 72 hrs by CD spectra analysis (reference value: 0%). Details: scale not given: the % may be the effect or the level left.
For series [6] the target is unchanged. The experiment in a line: Inhibition of amyloid beta-40 aggregation (unknown origin) assessed as beta-sheet at 150 uM after 72 hrs by CD spectra analysis (reference value: 1 to 3%). Details: scale not given: the % may be the effect or the level left.
Series [7] has the same target. In words: Inhibition of amyloid beta-40 aggregation (unknown origin) assessed as alpha-helix at 30 uM after 72 hrs by CD spectra analysis (reference value: 11 to 15%). Details: scale not given: the % may be the effect or the level left.
Series [8] has the same target. In words: Inhibition of amyloid beta-40 aggregation (unknown origin) assessed as fibril length at 300 uM for 7 days at pH 7.4 by transmission electron microscopy (reference value: > 2 micrometer). The essentials: as §1
The target is the same in series [9]. In words: Inhibition of amyloid beta-40 aggregation (unknown origin) assessed as extension of lag phase of Abeta40 aggregation at 100 uM by ThT fluorescence assay. The arrangement: scale not given: the % may be the effect or the level left. The essentials:
(§2)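 Monomer-rich Aβ40 (35 µM, supernatant after NaOH dissolution, sonication and ultracentrifugation) was incubated with 10 nM–100 µM compound in 20 mM phosphate buffer pH 7.4 (I 0.15 M), with 20 µM ThT and 0.007% NaN3, quiescent at 37 °C. Fluorescence (ex 440, em 480 nm) was read every 5 min. Lag time came from an empirical sigmoidal nonlinear-regression fit; mean ± SE of four independent experiments.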

Series [10] can be described thus: Toxicity in C57BL/6 mouse primary cortical neurons assessed as reduction in cell viability at 40 to 100 uM after 48 hrs by trypan blue dye exclusion assay. The conditions noted are these: cerebral cortex neuron. Type of series: cell-based.
The target of series [11] is Amyloid-beta precursor protein (Homo sapiens) (UniProt P05067). The experiment in a line: Inhibition of amyloid beta-40 aggregation (unknown origin) assessed as alpha-helix at 150 uM after 72 hrs by CD spectra analysis (reference value: 11 to 15%). The arrangement: scale not given: the % may be the effect or the level left.
Series [12] shares this target. In words: Inhibition of amyloid beta-40 aggregation (unknown origin) assessed as beta-sheet at 6 uM after 72 hrs by CD spectra analysis (reference value: 1 to 3%). The arrangement: scale not given: the % may be the effect or the level left.
The nature of series [13]: Neuroprotective activity in C57BL/6 mouse primary cortical neurons assessed as reduction in amyloid beta-40-induced cell death at 100 uM pre-incubated with amyloid beta-40 for 6 hrs and measured after 48 hrs by trypan blue dye exclusion assay. The class given is functional, Cerebral cortex neuron. Details: scale not given: the % may be the effect or the level left. The essentials: (§3)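 Aβ40 (40 µM) was preincubated with or without compound for 6 h at 37 °C, at molar ratios 1:1 and 2.5:1 (compound:Aβ40). It was then added to 7–9-day-old primary cortical neurons cultured from 6 pregnant C57BL/6 mice. After 48 h, cells were stained with trypan blue and live and dead cells were counted. Values are mean + SE.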

In series [14] the target is Amyloid-beta precursor protein (Homo sapiens) (UniProt P05067). The experiment in a line: Inhibition of amyloid beta-40 aggregation (unknown origin) assessed as beta-turns at 6 uM after 72 hrs by CD spectra analysis (reference value: 0%). Details: scale not given: the % may be the effect or the level left.
For series [15] the target is unchanged. The experiment in a line: Inhibition of amyloid beta-40 aggregation (unknown origin) assessed as beta-turns at 150 uM after 72 hrs by CD spectra analysis (reference value: 0%). Details: scale not given: the % may be the effect or the level left.
Series [16] shares this target. In words: Inhibition of amyloid beta-40 aggregation (unknown origin) assessed as unordered at 150 uM after 72 hrs by CD spectra analysis (reference value: 84 to 87%). Details: scale not given: the % may be the effect or the level left.
A short description of series [17]: Neuroprotective activity in C57BL/6 mouse primary cortical neurons assessed as reduction in amyloid beta-40-induced cell death at 40 uM pre-incubated with amyloid beta-40 for 6 hrs and measured after 48 hrs by trypan blue dye exclusion assay. The arrangement: scale not given: the % may be the effect or the level left. The class given is functional, Cerebral cortex neuron. The essentials:
as §3

In series [18] the target is Amyloid-beta precursor protein (Homo sapiens) (UniProt P05067). The experiment in a line: Inhibition of amyloid beta-40 aggregation (unknown origin) assessed as extension of lag phase of Abeta40 aggregation by ThT fluorescence assay. The essentials: as §2
The target is the same in series [19]. In words: Inhibition of amyloid beta-40 aggregation (unknown origin) assessed as alpha-helix at 6 uM after 72 hrs by CD spectra analysis (reference value: 11 to 15%). The arrangement: scale not given: the % may be the effect or the level left.

A value given as a limit tells only on which side of the number the result lay.

The values that follow come from ChEMBL document CHEMBL3351887, “'Click' assembly of glycoclusters and discovery of a trehalose analogue that retards Aβ40 aggregation and inhibits Aβ40-induced neurotoxicity” (Bioorg Med Chem Lett, 2014).

Chain of Amyloid-beta precursor protein (Homo sapiens) (P05067 whole entry): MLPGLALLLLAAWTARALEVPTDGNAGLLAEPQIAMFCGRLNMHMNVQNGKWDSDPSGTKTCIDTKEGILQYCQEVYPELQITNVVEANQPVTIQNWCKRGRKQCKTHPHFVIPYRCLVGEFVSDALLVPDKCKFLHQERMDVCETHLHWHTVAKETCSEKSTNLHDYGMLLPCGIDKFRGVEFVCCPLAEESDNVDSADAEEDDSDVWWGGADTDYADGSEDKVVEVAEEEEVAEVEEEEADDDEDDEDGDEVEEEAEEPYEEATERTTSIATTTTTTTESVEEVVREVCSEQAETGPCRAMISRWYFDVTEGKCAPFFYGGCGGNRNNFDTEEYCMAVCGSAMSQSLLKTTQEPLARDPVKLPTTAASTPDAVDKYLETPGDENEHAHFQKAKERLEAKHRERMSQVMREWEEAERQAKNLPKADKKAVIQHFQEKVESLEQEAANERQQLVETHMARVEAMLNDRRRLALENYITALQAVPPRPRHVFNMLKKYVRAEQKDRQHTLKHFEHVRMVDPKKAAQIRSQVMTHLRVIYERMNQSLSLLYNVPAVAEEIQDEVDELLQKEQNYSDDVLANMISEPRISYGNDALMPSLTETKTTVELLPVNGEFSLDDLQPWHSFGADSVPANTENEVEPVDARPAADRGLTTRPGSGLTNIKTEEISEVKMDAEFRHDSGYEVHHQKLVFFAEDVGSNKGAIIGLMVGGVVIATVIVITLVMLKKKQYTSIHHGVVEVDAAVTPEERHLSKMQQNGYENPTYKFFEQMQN

For `OC[C@H]1O[C@H](O[C@H]2O[C@H](Cn3cc(COCC(COCc4cn(C[C@H]5O[C@H](O[C@H]6O[C@H](CO)[C@@H](O)[C@H](O)[C@H]6O)[C@H](O)[C@@H](O)[C@@H]5O)nn4)(COCc4cn(C[C@H]5O[C@H](O[C@H]6O[C@H](CO)[C@@H](O)[C@H](O)[C@H]6O)[C@H](O)[C@@H](O)[C@@H]5O)nn4)COCC(COCc4cn(C[C@H]5O[C@H](O[C@H]6O[C@H](CO)[C@@H](O)[C@H](O)[C@H]6O)[C@H](O)[C@@H](O)[C@@H]5O)nn4)(COCc4cn(C[C@H]5O[C@H](O[C@H]6O[C@H](CO)[C@@H](O)[C@H](O)[C@H]6O)[C@H](O)[C@@H](O)[C@@H]5O)nn4)COCc4cn(C[C@H]5O[C@H](O[C@H]6O[C@H](CO)[C@@H](O)[C@H](O)[C@H]6O)[C@H](O)[C@@H](O)[C@@H]5O)nn4)nn3)[C@@H](O)[C@H](O)[C@H]2O)[C@H](O)[C@@H](O)[C@@H]1O`, the Activity in series [1] stood at 18%; in [2], 32%; in series [3], 17%; in series [4], 8.7 nm; in series [5], 30%; in series [6], 16%. Besides, the Activity in series [7] was 20%; in [8], under 2 µm; in series [9], 45%; in series [10], “Non-toxic”; in series [11] it was 22%; in series [12] it was 35%. For the same molecule, the Activity in series [13] came out at 59%; in series [14], 27%; in series [15] it was 26%; in series [16], 36%; in series [17] it was 45%; in series [19], 21%. In addition, the inhibition entry in [18] is “Dose-dependent effect”.
Take `OC[C@H]1O[C@@H](n2cc(COCC(COCc3cn([C@@H]4O[C@H](CO)[C@@H](O)[C@H](O)[C@H]4O)nn3)(COCc3cn([C@@H]4O[C@H](CO)[C@@H](O)[C@H](O)[C@H]4O)nn3)COCC(COCc3cn([C@@H]4O[C@H](CO)[C@@H](O)[C@H](O)[C@H]4O)nn3)(COCc3cn([C@@H]4O[C@H](CO)[C@@H](O)[C@H](O)[C@H]4O)nn3)COCc3cn([C@@H]4O[C@H](CO)[C@@H](O)[C@H](O)[C@H]4O)nn3)nn2)[C@H](O)[C@@H](O)[C@@H]1O`: in [9], the Activity is 28%. In addition, the inhibition result in [18] was “Dose-dependent effect”.
